Diaph inh CS: counter-screen for diaphorase-based assays: diaphorase inhibitors and chemical oxidizers | hit rate 0.69% among 190,000 | inhibition, % at 20 µM | diaphorase resazurin-to-resorufin fluorescence, NADH, 16 min; bacterial (C. kluyveri) enzyme, not human | AID 1217;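 active = primary screen inhibition at 20 µM above a set limit, cut at about 50% in these data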;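 also: plate controls were DMSO with full reaction for no effect and wells lacking NADH for full effect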
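controls = No-NADH positive control and DMSO neutral control | system = Clostridium kluyveri diaphorase enzyme | timing = reaction incubation of 16 min at room temperature | signal = resorufin fluorescence 544/590 nm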
Diaphorase act: activates diaphorase or chemically reduces, flagging diaphorase assay artifacts | Diaphorase/resazurin coupled assay, resorufin fluorescence, 16 min; hits give high values; 1 = vehicle wells, 0 = NADH-free wells | AID 1229 | hit rate 0.005% among 190,000 | activation factor at 20 µM;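 active = diaphorase activity raised at least twofold by the compound at 20 µM; inactive = activation factor below 2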
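Assay system: Purified diaphorase enzyme from Clostridium kluyveri | Amount: Enzyme 0.07 U/mL final | Dosing: Compound 20 µM once, DMSO 1% | Timing: 16 min reaction at room temperature | Detection: Fluorescence, excitation 544 nm and emission 590 nm | Evaluation: Higher resorufin formation from activation or reduction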
G6PDH counter: counter-screen for G6PDH assay hits: L. mesenteroides G6PDH inhibition; Purified L. mesenteroides G6PDH, diaphorase/resazurin coupled fluorescence, 45 min; inhibition, % at 5 µM; hit rate 0.12% among 200,000; AID 1020
WT yeast gro inh: growth inhibition of WT yeast, mitochondrial fusion screen; mitochondrial fusion phenotypic screen, WT strain; inhibition, % at 10 µM; hit rate 2.1% among 190,000; AID 1362; in the data active = inhibition above about 58%; tested in S. cerevisiae
Lmaj promast: reduces viability of Leishmania major promastigotes | inhibition, % at 10 µM | hit rate 9% among 200,000 | resazurin fluorescence viability | AID 1063;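 also: promastigotes grown with compound for 44 hours at 28 °C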
Numbers without * were called inactive; . = no result given. An excerpt weighted towards active compounds, which were near 11% of everything screened. Rule as the data show it, unless noted: active = inhibition above about 50%; inactive = the rest.

SMILES | Diaph inh CS | Diaphorase act | G6PDH counter | WT yeast gro inh | Lmaj promast
CCN(CC(=O)Nc1cccc(OC)c1)CC(=O)Nc1ccc(C)cc1Cl | 19.8 | 0.8 | 2.0 | 1.6 | -2.4
COc1ccc(N2CCN(CCCNC(=O)c3cc4sccc4n3C)CC2)cc1 | 13.2 | 0.9 | 2.0 | 19.8 | 81.3*
Cc1ccc(C)c(S(=O)(=O)N2CCN(CC(=O)Nc3cc(C)on3)CC2)c1 | 6.0 | 0.9 | 1.6 | -6.3 | 1.2
COc1ccc(N2CCN(C(CNC(=O)C(=O)NCc3cccnc3)c3ccco3)CC2)cc1 (stereo not drawn) | 10.4 | 0.9 | 0.2 | 8.3 | -7.0
CN1CCN(c2nc(-c3cccnc3)nc3scc(-c4ccccc4)c23)CC1 | 1.9 | 1 | -3.2 | 15.1 | 46.2
Cc1cc(NC(=O)CCN2C(=O)C3C4C=CC(C4)C3C2=O)ccc1Br (stereo not drawn) | 0.6 | 1 | 2.8 | 15.2 | -3.1
Cn1c(=O)c2c(ncn2CC(=O)OCC(=O)NCc2ccccc2Cl)n(C)c1=O | 10.3 | 0.9 | 3.5 | -1.7 | -4.7
Cc1cc2oc(=O)cc(Cn3ncc(Cl)c(Cl)c3=O)c2cc1Cl | 21.3 | 0.8 | 21.8 | -1.1 | 99.7*
CCc1nc2c(c(SC)nn2-c2ccccc2)c(N)c1C(=O)OC | 19.9 | 0.8 | 0.4 | -20.6 | 9.4
Cc1ccc(Sc2cnn(-c3ccccc3)c(=O)c2Cl)cc1 | 12.2 | 0.9 | 5.2 | 76.2* | 23.7
Cc1nn(CCc2nn[nH]n2)c2nc(-c3ccc(C4CCCCC4)cc3)cc(C(F)(F)F)c12 | 22.2 | 0.8 | 9.3 | 98.2* | -3.7
O=C(COC(=O)C12CC3CC(CC(C3)C1)C2)Nc1nc2c(F)c(F)c(F)cc2s1 | 26.1 | 0.7 | -1.7 | 18.4 | -3.5
O=C(CN1CCN(c2ccccn2)CC1)N1c2ccccc2Sc2ccc(C(F)(F)F)cc21 | 30.0 | 0.7 | 23.6 | 66.4* | 68.0*
Cc1ccc(C(=O)NC(=S)Nc2ccccc2C(F)(F)F)cc1C | 27.8 | 0.7 | 5.5 | 80.3* | 1.4
CCOC(=O)Cc1csc(NS(=O)(=O)c2ccc(Cl)cc2)n1 | 9.0 | 0.9 | -9.8 | 9.7 | 50.4*
Cc1ccc(S(=O)(=O)NCC2CCC(C(=O)NCc3cccnc3)CC2)cc1 (stereo not drawn) | -0.5 | 1 | 1.4 | -4.6 | -1.2
Cc1nc(NC(=O)C23CC4CC(CC(C4)C2)C3)sc1Cc1ccc2c(c1)OCO2 | 32.9 | 0.7 | -8.3 | 36.5 | 21.2
CCc1[nH]nc2c1C(c1ccc(Br)s1)C(C#N)=C(N)O2 (stereo not drawn) | 25.6 | 0.7 | -2.2 | 12.0 | 99.7*
C=CCNC(=S)NNC(=O)COc1ccc2cc(Br)ccc2c1 | -4.4 | 1 | 9.4 | 59.4* | 27.1
CCCCC(c1nnnn1C1CCCC1)N1CCN(C(=O)c2ccco2)CC1 (stereo not drawn) | 8.5 | 0.9 | -1.0 | 4.4 | 57.7*
Cc1ccc(NP(=O)(c2ccc(N(C)C)cc2NC(=O)c2cccs2)N2CCOCC2)cc1Cl (stereo not drawn) | 35.4 | 0.6 | -57.9 | 5.5 | 58.4*
Nc1cc(=O)[nH]c(SCC(=O)N2CCCCC2)n1 | 2.8 | 1 | 5.9 | 3.7 | 5.0
OCC1CCCN(Cc2ccc(-c3ccccc3)cc2)C1 (stereo not drawn) | 22.0 | 0.8 | 3.9 | 10.9 | 95.6*
Cc1cc(NC(=O)CCc2ccccc2)c([N+](=O)[O-])cc1C | 18.1 | 0.8 | 7.3 | 21.8 | 50.6*
Cc1ccc(S(=O)(=O)NC(C(=O)N2CCOCCOCCOCC2)c2ccccc2)cc1 (stereo not drawn) | -0.9 | 1 | 7.6 | -14.8 | -4.1
SMILES | Diaph inh CS | Diaphorase act | G6PDH counter | WT yeast gro inh | Lmaj promast
O=C(O)CCCC(=O)Nc1ccc(Sc2ccc([N+](=O)[O-])cc2)cc1 | -1.7 | 1 | -0.2 | -10.7 | -2.3
COc1ccc(C(=O)NCC(=O)OCC(=O)NC2CCCC2)cc1 | 10.2 | 0.9 | 13.0 | -0.3 | -2.2
S=C1NC(c2ccccc2)=CC(c2ccccc2)N1 (stereo not drawn) | -4.3 | 1 | 1.8 | -4.0 | -1.1
CCC(C)(C)NC(=O)CN(Cc1ccccc1Cl)C(=O)CCC(=O)Nc1cc(C)ccn1 | . | . | 6.9 | -4.7 | 5.0
CCCOc1ccc(CN(CCC#N)C(=S)NC(=O)c2ccccc2)cc1 | 17.7 | 0.8 | 12.0 | 72.6 | 84.8*
COc1ccccc1NC(=O)C(=O)N/N=C/c1ccc([N+](=O)[O-])s1 | -9.5 | 1.1 | 4.9 | 13.1 | 100.5*
CC(C)NC(=S)N/N=C/c1sc(N2CCCCC2)nc1-c1cccs1 | 16.3 | 0.8 | 8.5 | 18.5 | 16.9
COc1ccc(CCCC(=O)Nc2ccccc2F)cc1 | 7.8 | 0.9 | 9.7 | 4.2 | 3.8
N#Cc1ccccc1OCCOCCNC1CCCC1 | 5.5 | 0.9 | 5.3 | 4.1 | 82.1*
O=S(=O)(NC1CCN(Cc2ccccc2)CC1)c1ccc2ccccc2c1 | 16.7 | 0.8 | 0.7 | 39.5 | 88.9*
c1ccc(CN2CCN(c3nc(NCc4ccco4)c4ccccc4n3)CC2)cc1 | 15.7 | 0.8 | 0.8 | 38.6 | 100.0*
CCCCN1C(=O)C(O)(CC(=O)c2ccccn2)c2ccccc21 (stereo not drawn) | 3.6 | 1 | 13.0 | -3.5 | -0.8
O=C(COc1cccc(C(F)(F)F)c1)N1CCN(c2ccc(O)cc2)CC1 | 30.5 | 0.7 | 1.6 | -2.2 | 11.2
COCCn1c(C)cc(C(=O)COC(=O)c2ccc(Br)o2)c1C | 12.8 | 0.9 | 2.5 | -2.9 | -3.4
Cn1ncc2c(NNC(=O)c3ccc(Cl)cc3Cl)ncnc21 | 40.9 | 0.6 | 8.5 | -6.4 | -4.2
FC(F)(F)c1nc(N2CCCC2)ncc1-c1nnnn1-c1ccc(Cl)cc1 | 15.0 | 0.8 | 5.3 | 58.9* | 8.1
COc1ccc(S(=O)(=O)NCC2CCCN(Cc3ccc(C)o3)C2)cc1 (stereo not drawn) | -13.5 | 1.1 | 18.1 | -2.7 | 20.8
Cc1nn(-c2ccccc2)c(Cl)c1/C=N/Nc1nc2ccccc2n1C | 2.2 | 1 | -11.6 | 31.0 | 52.1*
CC1=CC(C)(C)N=C(Nc2nc(C)c3cc(C)cc(C)c3n2)N1 | -7.1 | 1.1 | 0.9 | 13.1 | 97.2*
COC(=O)c1ccc(COc2cc([N+](=O)[O-])cc3cccnc23)o1 | . | . | 23.6 | 25.8 | 19.1
CC1CCc2c(sc(NC(=O)Cn3cnc([N+](=O)[O-])n3)c2C(N)=O)C1 (stereo not drawn) | 16.3 | 0.8 | 6.3 | 7.9 | 40.5
O=C(CSc1nnc(-c2cccnc2)o1)Nc1ccc(Cl)cc1 | 10.1 | 0.9 | 3.0 | -4.1 | 0.8
NCCCCCc1nnc(SCC(=O)Nc2cccc(Cl)c2)o1 | 5.3 | 0.9 | 3.5 | -2.8 | 36.2
Cc1ccc(-c2cc(C(F)F)n3ncc(C(=O)N4CCCc5ccccc54)c3n2)cc1 | 18.2 | 0.8 | 3.2 | -10.7 | -3.9
